Reference: ChEMBL document CHEMBL4266004, “Series of Alkynyl-Substituted Thienopyrimidines as Inhibitors of Protozoan Parasite Proliferation” (ACS Med Chem Lett, 2018)
The source made the active and inactive calls. The rule behind the calls is not given here.

Columns and labels:
[1] = Cytotoxicity against human HepG2 cells; format: cell-based; conditions: read-out: TC50 (the source's name)
[2] = system: Trypanosoma brucei brucei; test: Antitrypanosomal activity against Trypanosoma brucei brucei 427 at 5 uM after 48 hrs by presto blue dye based fluorescence assay relative to control; format: functional
Method in brief: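 Single-concentration screen of bloodstream T. brucei cultures at 5 μM, 5 × 10^4 cells/mL; percent proliferation inhibition recorded.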

Trypanosoma cruzi = test: Antitrypanosomal activity against Trypanosoma cruzi Tulahuen intracellular amastigote harboring beta-galactosidase infected in mouse NIH/3T3 cells after 96 hrs by CPRG reagent based assay; format: functional, organism-based; conditions: NIH3T3, 96 h
[3] = Cytotoxicity against mouse NIH/3T3 cells; format: cell-based, NIH3T3; conditions: read-out: TC50 (the source's name)
[4] = Selectivity index, ratio of TC50 for mouse NIH/3T3 cells to EC50 for Trypanosoma cruzi Tulahuen intracellular amastigote harboring beta-galactosidase; format: toxicity, cell-based; conditions: read-out: Selectivity Index
Method in brief: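 NIH 3T3 cells, the host line for intracellular T. cruzi amastigote culture, tested for toxicity. Selectivity = NIH3T3 TC50 / T. cruzi EC50.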

Leishmania major = test: Antileishmanial activity against Leishmania major intracellular amastigotes harboring luciferase infected in mouse RAW264.7 cells after 96 hrs by luminescence assay; format: functional, organism-based; conditions: RAW264.7, 96 h
Method in brief: (§1)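 L. major amastigotes screened in duplicate or quadruplicate. Selectivity derived as HepG2 TC50 / L. major EC50.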

[5] = Selectivity index, ratio of TC50 for human HepG2 cells to EC50 for Leishmania major intracellular amastigotes harboring luciferase infected in mouse RAW264.7 cells; format: toxicity, cell-based; conditions: read-out: Selectivity Index; method in brief: as §1
Plasmodium falciparum = test: Antimalarial activity against Plasmodium falciparum D6 trophozoites after 72 hrs by SYBR Green I dye-based fluorescence assay; format: functional, organism-based; conditions: D6, 72 h
Method in brief: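 P. falciparum D6 strain; compounds run in duplicate or quadruplicate; EC50 determined from dose-response.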

[6] = Selectivity index, ratio of TC50 for human HepG2 cells to EC50 for Plasmodium falciparum D6 trophozoites; format: toxicity; conditions: read-out: Selectivity Index
Method in brief: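 P. falciparum D6 screened in duplicate or quadruplicate. Selectivity = HepG2 TC50 / P. falciparum EC50.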

[7] = Selectivity ratio of EC50 for antimalarial activity against Plasmodium falciparum W2 trophozoites to EC50 for atimalarial activity against Plasmodium falciparum D6 trophozoites; format: functional
[8] = Selectivity ratio of EC50 for antimalarial activity against Plasmodium falciparum C235 trophozoites to EC50 for atimalarial activity against Plasmodium falciparum D6 trophozoites; format: functional
[9] = system: Trypanosoma brucei brucei; test: Antitrypanosomal activity against Trypanosoma brucei brucei 427 after 48 hrs by presto blue dye based fluorescence assay; format: functional, organism-based; conditions: Trypanosoma brucei, 427, 48 h
[10] = Selectivity index, ratio of TC50 for human HepG2 cells to EC50 for Trypanosoma brucei brucei 427; format: toxicity; conditions: read-out: Selectivity Index
Mus musculus [11] = test: Time at which plasma concentration stays above in vitro antitrypanosomal EC50 in Swiss Webster mouse at 130 mg/kg, po by LC-MS/MS analysis; format: ADME, organism-based; conditions: in vivo
Trypanosoma brucei [12] = test: Antitrypanosomal activity against Trypanosoma brucei Lister 427 infected in Swiss Webster mouse assessed as mouse survival at 130 mg/kg, po via gavage once daily for 10 days starting from 24 hrs post infection (reference value: 5 day); format: functional
Method in brief: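 Mice, four per group, infected with 10^5 T. brucei Lister427 on day 0. From 24 h, oral gavage at 130 mg/kg once daily for 10 days in 10% NMP/90% PEG; controls received vehicle only. Parasitemia followed through and after dosing. Survival compared by chi-square analysis of Kaplan–Meier data.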

Mus musculus [13] = test: Toxicity in Swiss Webster mouse infected with Trypanosoma brucei Lister 427 at 130 mg/kg, po via gavage once daily for 10 days starting from 24 hrs post infection; format: organism-based; conditions: in vivo
Method in brief: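 Infected mice (four per group; 10^5 T. brucei Lister427) dosed orally 130 mg/kg once daily for 10 days from 24 h post-infection, vehicle 10% NMP/90% PEG; observed for signs of toxicity.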

Trypanosoma brucei [14] = test: Antitrypanosomal activity against Trypanosoma brucei Lister 427 infected in Swiss Webster mouse assessed as reduction in parasitemia at 130 mg/kg, po via gavage once daily for 10 days starting from 24 hrs post infection by hemocytometric method; format: functional, organism-based
Method in brief: (§2)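 Mice, four per group, infected with 10^5 T. brucei Lister427 (day 0); from 24 h, 130 mg/kg by oral gavage once daily for 10 days in 10% NMP/90% PEG; controls received vehicle; parasitemia followed over time after infection; mean parasitemia compared by Student's t test.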

Trypanosoma brucei [15] = test: Antitrypanosomal activity against Trypanosoma brucei Lister 427 infected in Swiss Webster mouse assessed as reduction in parasitemia at 130 mg/kg, po via gavage once daily for 10 days starting from 24 hrs post infection measured on day 13 by hemocytometric method; format: functional, organism-based; method in brief: as §2
Trypanosoma brucei [16] = test: Inhibition of transferrin-647 uptake in Trypanosoma brucei Lister 427 at 9.5 uM after 3 hrs by propidium iodide staining based flow cytometry; format: functional, organism-based
Trypanosoma brucei [17] = test: Antitrypanosomal activity against Trypanosoma brucei Lister 427 assessed as reduction in fraction of trypanosomes containing one nucleus at 9.5 uM after 3 hrs by mCLING/DAPI staining based fluorescence microsocpic method; format: functional, organism-based
Method in brief: (§3)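 Mid-log bloodstream T. brucei (5 × 10^5 cells/mL) exposed to compound or DMSO for 3 h, fixed, stained with mCLING plus DAPI for kinetoplast and nuclear DNA; kinetoplasts and nuclei per cell counted by fluorescence microscopy (n >120 cells); mean percentages over three biological replicates; distribution compared by Pearson χ2.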

Trypanosoma brucei [18] = test: Antitrypanosomal activity against Trypanosoma brucei Lister 427 assessed as reduction in fraction of trypanosomes containing one kinetoplast at 9.5 uM after 3 hrs by mCLING/DAPI staining based fluorescence microsocpic method; format: functional, organism-based; method in brief: as §3
Trypanosoma brucei [19] = test: Antitrypanosomal activity against Trypanosoma brucei Lister 427 assessed as increase in fraction of trypanosomes containing one 2K1N at 9.5 uM after 3 hrs by mCLING/DAPI staining based fluorescence microsocpic method; format: functional, organism-based; method in brief: as §3
Trypanosoma brucei [20] = test: Antitrypanosomal activity against Trypanosoma brucei Lister 427 assessed as increase in fraction of trypanosomes containing one 2K2N at 9.5 uM after 3 hrs by mCLING/DAPI staining based fluorescence microsocpic method; format: functional, organism-based; method in brief: as §3
Trypanosoma brucei [21] = test: Antiparasitic activity against Trypanosoma brucei; format: functional, organism-based

Structure (SMILES) | CC50 [1] | Activity [2] | EC50 (Trypanosoma cruzi) | CC50 [3] | selectivity ratio [4] | EC50 (Leishmania major) | selectivity ratio [5] | EC50 (Plasmodium falciparum) | selectivity ratio [6] | Ratio EC50 [7] | Ratio EC50 [8] | EC50 [9] | selectivity ratio [10] | also measured
CCCN(CC#Cc1cc2c(Nc3ccc(OCc4cccc(F)c4)c(Cl)c3)ncnc2s1)CCC | 17 µM | 0% | 1.7 µM | 2.2 µM | 1.3 | 1.4 µM | 12 | 0.8 µM | 21 | < 3 | < 3 | – | – | –
Fc1cccc(COc2ccc(Nc3ncnc4cc(C#C[C@@H]5CCCN5)sc34)cc2Cl)c1 | 9.6 µM | >75% | 3.7 µM | 10 µM | 2.7 | 4.2 µM | 2.3 | 0.94 µM | 10 | < 3 | < 3 | 0.22 µM | 44 | –
Fc1cccc(COc2ccc(Nc3ncnc4cc(C#C[C@H]5CCCN5)sc34)cc2Cl)c1 | – | – | – | – | – | – | – | – | – | – | – | 0.26 µM | – | Time (Mus musculus [11]): <= 4 hr; Survival (Trypanosoma brucei [12]): 7.5 days; Activity (Mus musculus [13]): Non-Toxic; Activity (Trypanosoma brucei [14]): Active; Activity (Trypanosoma brucei [15]): inactive; inhibition (Trypanosoma brucei [16]): inactive; Activity (Trypanosoma brucei [17]): Active; Activity (Trypanosoma brucei [18]): Active; Activity (Trypanosoma brucei [19]): Active; Activity (Trypanosoma brucei [20]): Active
Fc1cccc(COc2ccc(Nc3ncnc4sc(C#CCN5CCNCC5)cc34)cc2Cl)c1 | 7.7 µM | >75% | 0.61 µM | 3.9 µM | 6.4 | 9.1 µM | 0.85 | 0.38 µM | 20 | < 3 | < 3 | 1.9 µM | 4.1 | –
CS(=O)(=O)CCNCc1ccc(-c2ccc3ncnc(Nc4ccc(OCc5cccc(F)c5)c(Cl)c4)c3c2)o1 [LAPATINIB] | – | – | – | – | – | – | – | – | – | – | – | – | – | EC50 (Trypanosoma brucei [21]): 1.4 to 1.5 µM
CN1CCN(CC#Cc2cc3c(Nc4ccc(OCc5cccc(F)c5)c(Cl)c4)ncnc3s2)CC1 | 15 µM | >75% | 3.5 µM | 6.7 µM | 1.9 | 8.1 µM | 1.9 | 0.26 µM | 58 | < 3 | < 3 | 1 µM | 15 | –
CN(C)CC#Cc1cc2c(Nc3ccc(OCc4cccc(F)c4)c(Cl)c3)ncnc2s1 | > 32 µM | >75% | 2.6 µM | 41 µM | 16 | 5.5 µM | > 5.8 | 1.5 µM | > 21 | – | – | 2.5 µM | > 13 | –
Fc1cccc(COc2ccc(Nc3ncnc4sc(C#CCN5CCCC5)cc34)cc2Cl)c1 | > 30 µM | >75% | – | – | – | 4.3 µM | > 7 | 0.14 µM | > 214 | < 3 | < 3 | > 2.5 µM | – | –
Fc1cccc(COc2ccc(Nc3ncnc4cc(C#Cc5ccccn5)sc34)cc2Cl)c1 | 24 µM | >75% | 12 µM | 27 µM | 2.3 | 0.38 µM | 63 | 2 µM | 12 | – | – | 1.3 µM | 18 | –
CN1CCN(CC#Cc2cc3ncnc(Nc4ccc(OCc5cccc(F)c5)c(Cl)c4)c3s2)CC1 | 11 µM | >75% | 2.1 µM | 4.8 µM | 2.3 | > 15 µM | – | 0.64 µM | 17 | < 3 | < 3 | 2.5 µM | 4.3 | –
CN1CCN(CC#Cc2ccc3ncnc(Nc4ccc(OCc5cccc(F)c5)c(Cl)c4)c3c2)CC1 | 8.2 µM | >75% | 2.5 µM | 7.2 µM | 2.9 | 10 µM | 0.8 | 0.16 µM | 51 | < 3 | < 3 | 1 µM | 8.2 | –
